Test results from ChEMBL document CHEMBL3400032 (Bioorg Med Chem, 2015).

Assays:
[1] = Clearance in rat at 1.5 mg/kg, iv; format: ADME, organism-based; set-up: dose 1.5 mg/kg, route intravenous; settings: in vivo
Liver microsome [2] = experiment: Clearance in Sprague-Dawley rat liver microsomes assessed per mg protein
[3] = AUC in rat at 1.5 mg/kg, iv; format: ADME, organism-based; set-up: dose 1.5 mg/kg, route intravenous; settings: plasma
Liver microsome [4] = experiment: Clearance in human liver microsomes assessed per mg protein
[5] = Half life in rat at 1.5 mg/kg, iv; format: ADME, organism-based; set-up: dose 1.5 mg/kg, route intravenous; settings: in vivo
[6] = Permeability of the compound at pH 5 by PAMPA; format: ADME; settings: read-out: permeability
[7] = Permeability of the compound at pH 7.4 by PAMPA; format: ADME; settings: read-out: permeability
[8] = Volume of distribution at steady state in rat at 1.5 mg/kg, iv; format: ADME, organism-based; set-up: dose 1.5 mg/kg, route intravenous; settings: in vivo, read-out: Vdss
Serum [9] = experiment: Drug metabolism in human serum assessed as 2-(3-aminopiperidin-1-yl)-3-(2-chlorobenzyl)-5-methyl-4-oxo-4,5-dihydro-3H-imidazo[4,5-c]quinoline-8-carboxylic acid formation at 1 uM after 30 mins by HPLC/MS/MS analysis relative to control; format: ADME, cell-free; settings: 0.5 h
Outline: (§1)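 Test compound at 1 µM final, incubated 30 min at 37 °C in serum, or in S9 mix (50 mM potassium phosphate pH 7.4, 3 mM NADPH, 1 mg protein/mL pooled male SD rat or human liver S9). Preincubated 5 min at 37 °C, compound added in acetonitrile–water (1:1), stopped with ice-cold acetonitrile, centrifuged, filtered, parent and carboxylate hydrolysate quantified by HPLC-MS/MS.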

Serum [10] = experiment: Drug metabolism in rat serum assessed as 2-(3-aminopiperidin-1-yl)-3-(2-chlorobenzyl)-5-methyl-4-oxo-4,5-dihydro-3H-imidazo[4,5-c]quinoline-8-carboxylic acid formation at 1 uM after 30 mins by HPLC/MS/MS analysis relative to control; format: ADME, cell-free; settings: 0.5 h; outline: as §1
[11] = Drug metabolism in Sprague-Dawley rat liver S9 fraction assessed as 2-(3-aminopiperidin-1-yl)-3-(2-chlorobenzyl)-5-methyl-4-oxo-4,5-dihydro-3H-imidazo[4,5-c]quinoline-8-carboxylic acid formation at 1 uM after 30 mins by HPLC/MS/MS analysis relative to control; format: ADME, subcellular; settings: s9, 0.5 h; outline: as §1
[12] = Drug metabolism in human liver S9 fraction assessed as compound remaining at 1 uM after 30 mins by HPLC/MS/MS analysis relative to control; format: ADME, subcellular; settings: read-out: Stability; outline: as §1
[13] = Drug metabolism in Sprague-Dawley rat liver S9 fraction assessed as compound remaining at 1 uM after 30 mins by HPLC/MS/MS analysis relative to control; format: ADME, subcellular; settings: read-out: Stability; outline: as §1
[14] = Drug metabolism in human liver S9 fraction assessed as 2-(3-aminopiperidin-1-yl)-3-(2-chlorobenzyl)-5-methyl-4-oxo-4,5-dihydro-3H-imidazo[4,5-c]quinoline-8-carboxylic acid formation at 1 uM after 30 mins by HPLC/MS/MS analysis relative to control; format: ADME, subcellular; settings: s9, 0.5 h; outline: as §1
[15] = Drug metabolism in rat serum assessed as compound remaining at 1 uM after 30 mins by HPLC/MS/MS analysis relative to control; format: ADME, cell-free; settings: read-out: Stability; outline: as §1
[16] = Drug metabolism in human serum assessed as compound remaining at 1 uM after 30 mins by HPLC/MS/MS analysis relative to control; format: ADME, cell-free; settings: read-out: Stability; outline: as §1
[17] = Half life in rat at 1 mg/kg, iv; format: ADME, organism-based; set-up: dose 1 mg/kg, route intravenous; settings: in vivo
[18] = Clearance in rat at 1 mg/kg, iv; format: ADME, organism-based; set-up: dose 1 mg/kg, route intravenous; settings: in vivo
[19] = AUC in rat at 1 mg/kg, iv; format: ADME, organism-based; set-up: dose 1 mg/kg, route intravenous; settings: plasma
[20] = Volume of distribution at steady state in rat at 1 mg/kg, iv; format: ADME, organism-based; set-up: dose 1 mg/kg, route intravenous; settings: in vivo, read-out: Vdss
Serum [21] = experiment: Drug metabolism in rat serum assessed as 2-(3-aminopiperidin-1-yl)-3-(2-chlorobenzyl)-5-methyl-4-oxo-4,5-dihydro-3H-imidazo[4,5-c]quinoline-7-carboxylic acid formation at 1 uM after 30 mins by HPLC/MS/MS analysis relative to control; format: ADME, cell-free; settings: 0.5 h; outline: as §1
[22] = Drug metabolism in Sprague-Dawley rat liver S9 fraction assessed as 2-(3-aminopiperidin-1-yl)-3-(2-chlorobenzyl)-5-methyl-4-oxo-4,5-dihydro-3H-imidazo[4,5-c]quinoline-7-carboxylic acid formation at 1 uM after 30 mins by HPLC/MS/MS analysis relative to control; format: ADME, subcellular; settings: s9, 0.5 h; outline: as §1
Serum [23] = experiment: Drug metabolism in human serum assessed as 2-(3-aminopiperidin-1-yl)-3-(2-chlorobenzyl)-5-methyl-4-oxo-4,5-dihydro-3H-imidazo[4,5-c]quinoline-7-carboxylic acid formation at 1 uM after 30 mins by HPLC/MS/MS analysis relative to control; format: ADME, cell-free; settings: 0.5 h; outline: as §1
Rattus norvegicus [24] = experiment: Oral bioavailability in rat assessed as 2-(3-aminopiperidin-1-yl)-3-(2-chlorobenzyl)-5-methyl-4-oxo-4,5-dihydro-3H-imidazo[4,5-c]quinoline-7-carboxylic acid level at 20 mg/kg; format: ADME, organism-based; settings: in vivo
[25] = Solubility of the compound at pH 5.5; format: physicochemical; settings: buffer
[26] = Solubility of the compound at pH 2.5; format: physicochemical; settings: buffer
Rattus norvegicus [27] = experiment: AUC in rat assessed as 2-(3-aminopiperidin-1-yl)-3-(2-chlorobenzyl)-5-methyl-4-oxo-4,5-dihydro-3H-imidazo[4,5-c]quinoline-7-carboxylic acid level at 20 mg/kg, po; format: ADME, organism-based, Plasma; set-up: dose 20 mg/kg, route oral; settings: in vivo
Rattus norvegicus [28] = experiment: Cmax in rat assessed as 2-(3-aminopiperidin-1-yl)-3-(2-chlorobenzyl)-5-methyl-4-oxo-4,5-dihydro-3H-imidazo[4,5-c]quinoline-7-carboxylic acid level at 20 mg/kg, po; format: ADME, organism-based; set-up: dose 20 mg/kg, route oral; settings: in vivo
[29] = Drug metabolism in human liver S9 fraction assessed as metabolite 3 formation at 1 uM after 30 mins by HPLC/MS/MS analysis relative to control; format: ADME, subcellular; settings: s9, 0.5 h; outline: as §1
Rattus norvegicus [30] = experiment: Tmax in rat assessed as 2-(3-aminopiperidin-1-yl)-3-(2-chlorobenzyl)-5-methyl-4-oxo-4,5-dihydro-3H-imidazo[4,5-c]quinoline-7-carboxylic acid level at 20 mg/kg, po; format: ADME, organism-based; set-up: dose 20 mg/kg, route oral; settings: in vivo
[31] = Solubility of the compound at pH 7.4; format: physicochemical; settings: buffer
Rattus norvegicus [32] = experiment: Cmax in rat assessed as 2-(3-aminopiperidin-1-yl)-3-(2-chloro-5-fluorobenzyl)-5-methyl-4-oxo-4,5-dihydro-3H-imidazo[4,5-c]quinoline-8-carboxylic acid level at 10 mg/kg, po; format: ADME, organism-based; set-up: dose 10 mg/kg, route oral; settings: in vivo
Dipeptidyl peptidase 4 = Dipeptidyl peptidase 4 (Homo sapiens, UniProt P27487); experiment: Inhibition of human DPP4
Rattus norvegicus [33] = experiment: AUC in rat assessed as 2-(3-aminopiperidin-1-yl)-3-(2-chloro-5-fluorobenzyl)-5-methyl-4-oxo-4,5-dihydro-3H-imidazo[4,5-c]quinoline-8-carboxylic acid level at 10 mg/kg, po; format: ADME, organism-based, Plasma; set-up: dose 10 mg/kg, route oral; settings: in vivo
Rattus norvegicus [34] = experiment: Tmax in rat assessed as 2-(3-aminopiperidin-1-yl)-3-(2-chloro-5-fluorobenzyl)-5-methyl-4-oxo-4,5-dihydro-3H-imidazo[4,5-c]quinoline-8-carboxylic acid level at 10 mg/kg, po; format: ADME, organism-based; set-up: dose 10 mg/kg, route oral; settings: in vivo
Rattus norvegicus [35] = experiment: Oral bioavailability in rat assessed as 2-(3-aminopiperidin-1-yl)-3-(2-chloro-5-fluorobenzyl)-5-methyl-4-oxo-4,5-dihydro-3H-imidazo[4,5-c]quinoline-8-carboxylic acid level at 10 mg/kg; format: ADME, organism-based; settings: in vivo
Rattus norvegicus [36] = experiment: Oral bioavailability in rat assessed as 2-(3-aminopiperidin-1-yl)-3-(2-chlorobenzyl)-5-methyl-4-oxo-4,5-dihydro-3H-imidazo[4,5-c]quinoline-8-carboxylic acid level at 10 mg/kg; format: ADME, organism-based; settings: in vivo

Dipeptidyl peptidase 4, sequence (P27487 whole entry): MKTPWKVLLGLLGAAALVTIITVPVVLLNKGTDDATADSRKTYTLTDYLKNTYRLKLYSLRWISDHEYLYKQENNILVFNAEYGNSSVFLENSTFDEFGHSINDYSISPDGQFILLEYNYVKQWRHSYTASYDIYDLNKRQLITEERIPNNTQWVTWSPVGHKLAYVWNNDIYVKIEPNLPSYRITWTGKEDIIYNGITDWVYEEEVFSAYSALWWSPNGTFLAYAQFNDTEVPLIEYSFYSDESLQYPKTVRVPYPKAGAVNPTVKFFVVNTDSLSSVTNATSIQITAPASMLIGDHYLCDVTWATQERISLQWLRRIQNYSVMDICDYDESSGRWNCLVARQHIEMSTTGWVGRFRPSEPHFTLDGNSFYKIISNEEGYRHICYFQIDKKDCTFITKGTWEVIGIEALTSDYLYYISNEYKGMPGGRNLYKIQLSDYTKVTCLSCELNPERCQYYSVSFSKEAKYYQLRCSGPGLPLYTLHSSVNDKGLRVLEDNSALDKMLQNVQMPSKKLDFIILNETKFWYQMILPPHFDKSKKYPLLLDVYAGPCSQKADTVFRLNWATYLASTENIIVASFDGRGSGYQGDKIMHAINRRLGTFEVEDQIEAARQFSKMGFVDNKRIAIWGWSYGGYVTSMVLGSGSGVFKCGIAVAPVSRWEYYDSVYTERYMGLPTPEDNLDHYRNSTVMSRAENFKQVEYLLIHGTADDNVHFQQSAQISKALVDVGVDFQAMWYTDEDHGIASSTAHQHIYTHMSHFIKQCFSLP

Structure (SMILES) | Papp [6] [×10⁻⁶ cm/s] | Papp [7] [×10⁻⁶ cm/s] | Drug metabolism (Serum [9]) | Drug metabolism (Serum [10]) | Drug metabolism [11] | remaining at 0.5 h, 1 µM [12] [%] | remaining at 0.5 h, 1 µM [13] [%] | Drug metabolism [14] | remaining at 0.5 h, 1 µM [15] [%] | remaining at 0.5 h, 1 µM [16] [%] | other results
Cn1c(=O)c2c(nc(N3CCC[C@@H](N)C3)n2Cc2ccccc2Cl)c2cc(C(=O)O)ccc21 | < 0.1 | < 0.1 |  |  |  |  |  |  |  |  | clearance [1]: 132 mL/min/kg; CLH (Liver microsome [2]): < 10 µL/min/mg; AUC [3]: 188 ng·h/mL; CLH (Liver microsome [4]): < 10 µL/min/mg; half-life [5]: 1 h; Vd [8]: 2.9 L/kg
Cl.Cn1c(=O)c2c(nc(N3CCC[C@@H](N)C3)n2Cc2ccccc2Cl)c2cc(C(=O)OCCN3CCOCC3)ccc21 | 0.9 | 7.1 | metabolite_detected | metabolite_detected | metabolite_detected | 37 | > 99 | metabolite_detected | 50 | 6.8 | 
Cn1c(=O)c2c(nc(N3CCC[C@@H](N)C3)n2Cc2cc(F)ccc2Cl)c2ccc(C(=O)O)cc21 |  |  |  |  |  |  |  |  |  |  | half-life [17]: 8.3 h; clearance [18]: 167 mL/min/kg; AUC [19]: 99.9 ng·h/mL; Vd [20]: 31.5 L/kg
Cl.Cn1c(=O)c2c(nc(N3CCC[C@@H](N)C3)n2Cc2ccccc2Cl)c2cc(C(=O)OCCCN3CCOCC3)ccc21 | < 0.1 | 3.4 | metabolite_detected | metabolite_detected | metabolite_detected | 48 | 78 | metabolite_detected | 76 | 7 | 
Cc1oc(=O)oc1COC(=O)c1ccc2c(c1)c1nc(N3CCC[C@@H](N)C3)n(Cc3cc(F)ccc3Cl)c1c(=O)n2C.Cl | 11 | 8.4 |  |  |  | 3.5 | 1 |  | < 0.5 | < 0.5 | Cmax (Rattus norvegicus [32]): 14.8 ng/mL; IC50 (Dipeptidyl peptidase 4): 4.7 nM; solubility [25]: 2 µg/mL; AUC (Rattus norvegicus [33]): 72.7 ng·h/mL; Tmax (Rattus norvegicus [34]): 2 h; solubility [26]: 25 µg/mL; F (Rattus norvegicus [35]): 11.7%; solubility [31]: < 1 µg/mL

The next lines start with results.

Papp [6] [×10⁻⁶ cm/s] | Papp [7] [×10⁻⁶ cm/s] | Drug metabolism (Serum [9]) | Drug metabolism (Serum [10]) | Drug metabolism [11] | remaining at 0.5 h, 1 µM [12] [%] | remaining at 0.5 h, 1 µM [13] [%] | Drug metabolism [14] | remaining at 0.5 h, 1 µM [15] [%] | remaining at 0.5 h, 1 µM [16] [%] | Structure (SMILES) | other results
12.5 | 14.2 |  |  |  | 17 | 1 |  | < 0.5 | < 0.5 | Cc1oc(=O)oc1COC(=O)c1ccc2c3nc(N4CCC[C@@H](N)C4)n(Cc4ccccc4Cl)c3c(=O)n(C)c2c1.Cl | Drug metabolism (Serum [21]): metabolite_detected; Drug metabolism [22]: metabolite_detected; Drug metabolism (Serum [23]): metabolite_detected; F (Rattus norvegicus [24]): 4%; solubility [25]: 2 µg/mL; solubility [26]: 54 µg/mL; AUC (Rattus norvegicus [27]): 61.9 ng·h/mL; Cmax (Rattus norvegicus [28]): 81.7 ng/mL; Drug metabolism [29]: metabolite_detected; Tmax (Rattus norvegicus [30]): 0.25 h; solubility [31]: 2 µg/mL
34.1 | 47.4 | metabolite_detected | metabolite_detected | metabolite_detected | > 99 | < 0.5 | metabolite_detected | 72 | 80 | COC(=O)c1ccc2c(c1)c1nc(N3CCC[C@@H](N)C3)n(Cc3ccccc3Cl)c1c(=O)n2C.Cl | F (Rattus norvegicus [36]): 2.4%
